A short description of assay [1]: Inhibition of beta-lactamase TEM-1 assessed as inactivation rate constant for longer incubation time yield of enzyme by spectrophotometry.
Assay [2] can be described thus: Inhibition of beta-lactamase TEM-1 assessed as inactivation rate constant by spectrophotometry. A digest of the protocol:
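Reporter-substrate method at 37°C: purified TEM-1 at 0.25 nM was added to 100 µM nitrocefin plus inhibitor at various concentrations, and hydrolysis was followed at 485 nm for 60 s. kobs was taken from the time courses, and K and k2 came from a plot of [I]/kobs against [I]. Means of at least two independent experiments.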

Experimental findings from ChEMBL document CHEMBL1687818, “Mechanistic studies of the inactivation of TEM-1 and P99 by NXL104, a novel non-beta-lactam beta-lactamase inhibitor” (Antimicrob Agents Chemother, 2010) are described below.

Consider `O=C(O)[C@H]1/C(=C/CO)O[C@@H]2CC(=O)N21`, for which, in assay [1], the Activity stood at 0.03 s⁻¹.
Turning to `C[C@]1(Cn2ccnn2)[C@H](C(=O)O)N2C(=O)C[C@H]2S1(=O)=O`, the Activity in assay [1] came to 0.02 s⁻¹.
For the compound `NC(=O)[C@@H]1CC[C@@H]2CN1C(=O)N2OS(=O)(=O)O` (relative stereo), the Activity in assay [2] amounted to 0.11 s⁻¹.
